Drawing on ChEMBL document CHEMBL1152556, “Omega-conotoxin GVIA mimetics based on an anthranilamide core: effect of variation in ammonium side chain lengths and incorporation of fluorine” (Bioorg Med Chem, 2009), this text covers EC50 for 14 molecules.

SMILES strings stand for the structures.

For the first assay, the target named is Voltage-dependent N-type calcium channel subunit alpha-1B (Rattus norvegicus, UniProt Q02294). In words: Displacement of [125I]GVIA from Cav2.2 channel in rat brain by scintillation counting.
Chain of Voltage-dependent N-type calcium channel subunit alpha-1B (Q02294 whole entry): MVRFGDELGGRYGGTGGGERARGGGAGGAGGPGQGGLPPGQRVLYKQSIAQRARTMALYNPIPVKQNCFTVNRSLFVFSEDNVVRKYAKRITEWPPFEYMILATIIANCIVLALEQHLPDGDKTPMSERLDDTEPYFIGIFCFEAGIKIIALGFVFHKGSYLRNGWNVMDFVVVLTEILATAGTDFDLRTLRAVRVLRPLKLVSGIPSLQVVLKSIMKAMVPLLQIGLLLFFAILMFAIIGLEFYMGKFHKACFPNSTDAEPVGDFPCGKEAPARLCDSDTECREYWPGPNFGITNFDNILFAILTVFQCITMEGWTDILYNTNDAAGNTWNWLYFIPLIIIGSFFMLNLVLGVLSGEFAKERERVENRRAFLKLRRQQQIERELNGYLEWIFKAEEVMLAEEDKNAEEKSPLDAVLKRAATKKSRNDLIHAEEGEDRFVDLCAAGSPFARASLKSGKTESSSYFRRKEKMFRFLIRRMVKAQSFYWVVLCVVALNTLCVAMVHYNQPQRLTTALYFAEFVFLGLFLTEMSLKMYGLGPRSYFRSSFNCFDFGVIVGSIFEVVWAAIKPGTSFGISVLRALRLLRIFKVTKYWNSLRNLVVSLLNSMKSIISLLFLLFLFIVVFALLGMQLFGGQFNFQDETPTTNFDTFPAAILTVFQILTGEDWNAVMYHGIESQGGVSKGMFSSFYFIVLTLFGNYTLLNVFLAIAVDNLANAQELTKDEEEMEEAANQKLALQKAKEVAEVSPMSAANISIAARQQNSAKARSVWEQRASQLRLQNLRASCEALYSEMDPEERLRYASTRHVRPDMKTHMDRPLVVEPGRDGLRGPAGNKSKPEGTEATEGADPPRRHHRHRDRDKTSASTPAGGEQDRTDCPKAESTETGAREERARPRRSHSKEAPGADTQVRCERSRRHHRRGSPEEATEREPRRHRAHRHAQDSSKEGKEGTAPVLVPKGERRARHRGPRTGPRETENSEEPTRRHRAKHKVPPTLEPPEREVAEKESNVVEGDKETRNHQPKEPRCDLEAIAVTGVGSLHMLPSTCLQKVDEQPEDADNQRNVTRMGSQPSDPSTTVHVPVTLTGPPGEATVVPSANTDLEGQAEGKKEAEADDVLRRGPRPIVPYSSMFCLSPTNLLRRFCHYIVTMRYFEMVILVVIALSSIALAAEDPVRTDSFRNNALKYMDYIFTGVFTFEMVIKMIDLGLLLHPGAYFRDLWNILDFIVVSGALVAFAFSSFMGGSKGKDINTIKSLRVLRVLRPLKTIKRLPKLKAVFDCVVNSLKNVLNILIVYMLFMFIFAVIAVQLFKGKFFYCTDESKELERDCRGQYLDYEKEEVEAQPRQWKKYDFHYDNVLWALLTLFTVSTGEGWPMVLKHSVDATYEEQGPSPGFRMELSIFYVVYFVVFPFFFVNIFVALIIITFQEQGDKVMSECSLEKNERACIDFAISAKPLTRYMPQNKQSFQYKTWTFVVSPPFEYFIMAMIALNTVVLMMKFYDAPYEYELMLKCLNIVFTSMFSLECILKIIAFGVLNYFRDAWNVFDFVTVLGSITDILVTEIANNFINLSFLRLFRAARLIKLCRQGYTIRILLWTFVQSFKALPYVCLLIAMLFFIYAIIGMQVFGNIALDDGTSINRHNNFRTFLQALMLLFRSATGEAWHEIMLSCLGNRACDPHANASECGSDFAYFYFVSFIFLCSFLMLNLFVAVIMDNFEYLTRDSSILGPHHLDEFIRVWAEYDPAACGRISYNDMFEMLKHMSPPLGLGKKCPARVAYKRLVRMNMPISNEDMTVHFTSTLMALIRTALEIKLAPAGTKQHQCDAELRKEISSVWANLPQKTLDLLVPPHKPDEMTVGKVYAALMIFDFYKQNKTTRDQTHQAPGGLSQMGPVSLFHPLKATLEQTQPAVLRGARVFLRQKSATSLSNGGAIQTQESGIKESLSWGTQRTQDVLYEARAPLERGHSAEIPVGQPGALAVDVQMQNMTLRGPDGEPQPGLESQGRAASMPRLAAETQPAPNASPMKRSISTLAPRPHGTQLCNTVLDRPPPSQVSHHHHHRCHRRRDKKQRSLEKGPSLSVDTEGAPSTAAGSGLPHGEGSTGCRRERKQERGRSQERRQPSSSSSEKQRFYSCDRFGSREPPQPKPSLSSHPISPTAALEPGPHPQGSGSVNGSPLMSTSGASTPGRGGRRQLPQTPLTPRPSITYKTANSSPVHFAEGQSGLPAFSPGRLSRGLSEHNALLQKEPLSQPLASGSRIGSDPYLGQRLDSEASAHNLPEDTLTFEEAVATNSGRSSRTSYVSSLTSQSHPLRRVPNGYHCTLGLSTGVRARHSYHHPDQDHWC
Conditions: not given; call rule not given here
The format is tissue-based. The procedure, abridged: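 Radioligand displacement run in triplicate at room temperature on crude rat brain membrane (8 lg per well, added last) with 125I-GVIA tracer. Buffer: 20 mM HEPES, 75 mM NaCl, 0.2 mM EDTA, 0.2 mM EGTA, leupeptin, aprotinin, 0.1% BSA, pH 7.4. Shaken 1 h, then filtered on PEI-soaked glass fibre and washed with HEPES/125 mM NaCl, pH 7.4. Filter-bound counts read.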
For `NCCCCCCCC(=O)Nc1ccc(OCCCN)cc1C(=O)Nc1ccc(Oc2ccc(O)cc2)cc1`, the EC50 result was “Not Active”.
Still for that read-out and setting: for `NCCCCCCCC(=O)Nc1ccc(OCCCN)cc1C(=O)Nc1ccc(Oc2ccc(F)cc2)cc1` the value was “Not Active”.

The same assay, now with this note: read-out: EC50.
On to `NC(N)=NCCCCCC(=O)Nc1ccc(OCCCN=C(N)N)cc1C(=O)Nc1ccc(Oc2ccccc2)cc1`, for which the EC50 amounted to 16 µM.
Take `NCCCCCC(=O)Nc1ccc(OCCCN)cc1C(=O)Nc1ccc(Oc2ccccc2)cc1`: the concentration giving a half-maximal response (EC50) came to 107 µM.
As to `NC(N)=NCCCCCCCC(=O)Nc1ccc(OCCCN=C(N)N)cc1C(=O)Nc1ccc(Oc2ccc(F)cc2)cc1`, the EC50 amounted to 6 µM.
The same measure, in the same setting: for `NC(N)=NCCCCCCCC(=O)Nc1ccc(OCCCCN=C(N)N)cc1C(=O)Nc1ccc(Oc2ccccc2)cc1` the value was 15 µM; for `NC(N)=NCCCCC(=O)Nc1ccc(OCCCN=C(N)N)cc1C(=O)Nc1ccc(Oc2ccccc2)cc1`, 116 µM.
Still for that read-out and setting: the figure for `NC(N)=NCCCCCCCC(=O)Nc1ccc(OCCCN=C(N)N)cc1C(=O)Nc1ccc(Oc2ccccc2)cc1` is 13 µM.
On the same count and under the same terms, the figure for `NC(N)=NCCCCCCCC(=O)Nc1ccc(OCCCN=C(N)N)cc1C(=O)Nc1ccc(Oc2ccc(O)cc2)cc1` is 16 µM; for `NCCCCCCCC(=O)Nc1ccc(OCCCCN)cc1C(=O)Nc1ccc(Oc2ccccc2)cc1` it is 90 µM.
Take `NCCCCCC(=O)Nc1ccc(OCCCCN)cc1C(=O)Nc1ccc(Oc2ccccc2)cc1`: the 50% effective concentration (EC50) stood at 99 µM.
On the same count and under the same terms, for `NCCCCC(=O)Nc1ccc(OCCCN)cc1C(=O)Nc1ccc(Oc2ccccc2)cc1` the value was 77 µM; for `NC(N)=NCCCCCC(=O)Nc1ccc(OCCCCN=C(N)N)cc1C(=O)Nc1ccc(Oc2ccccc2)cc1`, 17 µM; for `NCCCCCCCC(=O)Nc1ccc(OCCCN)cc1C(=O)Nc1ccc(Oc2ccccc2)cc1`, 72 µM.
